Only some compounds are listed: those with a hit (about 1.2% of all), similar ones and a draw of the others.
ARNT-TACC3 inh = disruptors of ARNT/TACC3 protein interaction, primary screen, biochemical, AlphaScreen, single concentration; AID 623870, 2012; inhibition, % at 9.99 µM; Transforming acidic coiled-coil-containing protein 3 (Homo sapiens), Q9Y6A5; AlphaScreen His-ARNT PAS-B/GST-TACC3 binding, luminescence; TACC3 fragment carries E629A point mutation; 390,000 compounds, 0.66% hits;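 active = mean inhibition of replicates at least 50% and at least half of replicates each reaching 50%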;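 also: 0% = complete ARNT plus TACC3 wells and 100% = ARNT alone without TACC3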
CAL PDZ FP-1 = CAL PDZ peptide-binding inhibitors, primary screen, biochemical, fluorescence polarization, Cer-tagged CAL PDZ, HTS; purified CAL PDZ, TMR-peptide fluorescence polarization, 1 h; inhibition, % at 20 µM; AID 504414, 2011; Golgi-associated PDZ and coiled-coil motif-containing protein (Homo sapiens), Q9HD26; 330,000 compounds, 0.02% hits;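 active = highest replicate inhibition of at least 40%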;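 also: plate controls were DMSO neutral control wells for no effect and unlabeled competitor peptide control wells for full effect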
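Assay system – tagged CAL PDZ protein CerCALP, purified · Timing – 1 h at RT · Compound – single point, 20 µM · Measured by – fluorescence polarization from S- and P-plane intensities, G-factor corrected · Evaluation – inhibition from polarization loss · Probe or stimulus – TMR reporter peptide T*-PRC34 · Buffer or medium – pH 7.4 phosphate-saline buffer, reducing agent, detergent, IgG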
CAL PDZ FP-2 = untagged CAL PDZ binding inhibitors, primary screen, biochemical, fluorescence polarization, HTS. Golgi-associated PDZ and coiled-coil motif-containing protein (Homo sapiens), Q9HD26. purified CAL PDZ, TMR-peptide fluorescence polarization, 1 h. inhibition, % at 24.9 µM. 300,000 compounds, 0.92% hits;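 active = mean inhibition of at least 30% with at least half of replicates also reaching 30%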;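 also: 0% = DMSO neutral control and 100% = excess unlabeled competitor peptide PRC23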
Starred values were filed as active, the others as inactive; / = not tested or not shown.

SMILES	ARNT-TACC3 inh	CAL PDZ FP-1	CAL PDZ FP-2
Nc1c(S(=O)(=O)c2cccs2)c2nc3ccccc3nc2n1/N=C/c1cccc(O)c1	32.7	-2.4	49.4*
COc1ccc(CN2C[C@H]3CCCN3c3cc(Br)ccc3S2(=O)=O)cc1	0.8	-1.1	-1.1
O=C(C[C@@H]1CC[C@H]2[C@@H](COC[C@@H](O)CN2C(=O)Nc2cc(Cl)cc(Cl)c2)O1)NCC1CC1	8.0	/	/
C[C@H]1CN([C@@H](C)CO)C(=O)c2cc(NC(=O)CCN3CCOCC3)ccc2O[C@@H]1CN(C)Cc1ccccc1	-19.1	/	/
CCC(C)[C@H](NC(=O)N1CCC(C)CC1)C(=O)OC (stereo partly drawn)	-7.0	-0.4	52.5*
C[C@H](CO)N1C[C@H](C)[C@H](CN(C)C(=O)Nc2cccc3ccccc23)Oc2c(NS(=O)(=O)c3cccs3)cccc2C1=O	31.7	/	/
CCOC(=O)/C(C#N)=C1/SC(CC)C(=O)N1c1ccc(C)cc1 (stereo not drawn)	-28.8	-0.5	55.8*
C[C@H]1CN([C@@H](C)CO)C(=O)c2cc(NC(=O)NC3CCCCC3)ccc2O[C@@H]1CN(C)S(=O)(=O)c1ccc(Cl)cc1	-4.3	/	/
O=C(N/N=C/c1cc2c(cc1Cl)OCO2)c1ccncc1	1.0	-3.1	-0.5
CCCCNC(=S)Nc1ccc(-c2nc3ccc(C)cc3s2)cc1	-11.9	-3.1	-3.1
COCCCNC(=O)[C@@]1(C)c2ccccc2C(=O)N(Cc2cc(F)cc(C(F)(F)F)c2)[C@H]1c1ccc(CO)cc1	-5.3	/	/
CC=Cc1ccc2n(c1=O)C[C@@H]1[C@@H](CO)[C@H](C(=O)NCCC)N(C(=O)C3CCOCC3)[C@H]21 (mixture of isomers)	15.9	/	/
O=C1C=C(Nc2ccccc2C(=O)O)c2ccccc2C1=O	36.4	2.3	76.4*
Cc1nc(SCC(=O)N2CCN(c3ccccc3)CC2)c2oc3ccccc3c2n1	3.0	-1.5	64.2*
O=C(Nc1ccc(Br)c(Cl)c1)c1ccco1	-5.7	/	46.3*
CC(O)c1cccc(-c2ccc(CN3C[C@]4(CO)O[C@@H](CO)C[C@@H]4S3(=O)=O)cc2)c1 (stereo partly drawn)	-1.6	-1.5	42.2*
C[C@H](CO)N1C[C@H](C)[C@H](CN(C)C(=O)NC2CCCCC2)Oc2ccc(NC(=O)Cc3cn(C)c4ccccc34)cc2CC1=O	-9.2	/	/
O=S(=O)(N[C@@H]1CC[C@@H](CCn2cc(-c3cccc(F)c3)nn2)O[C@H]1CO)c1ccccc1	4.1	/	/
Nc1nc(Sc2ccc([N+](=O)[O-])c3nonc23)c2[nH]cnc2n1	21.5*	0.1	-6.1
CC(=O)Nc1ccc(C(=O)OCC(=O)NC(=O)NC2CCCCC2)cc1	-1.0	-1.1	86.4*
COc1cccc(NC(=O)C[C@H]2CC[C@H]3[C@H](COc4ccc(NC(=O)C5CCCCC5)cc4C(=O)N3C)O2)c1	5.5	/	/
O=C(NCc1ccccc1Cl)C1CCC(=O)N(CCCN2CCCC2=O)C1 (stereo not drawn)	-7.3	0.4	-0.2
COCC(=O)Nc1ccc2c(c1)C(=O)N(C)[C@@H]1CC[C@@H](CC(=O)NCCc3ccccc3)O[C@@H]1CO2	-3.0	/	/
N/N=C(\c1ccccc1)c1cc(Br)ccc1N	2.2	/	47.4*
CCOc1ccc(/C=N/Nc2ccccn2)cc1OC	10.3	-0.6	29.7
SMILES	ARNT-TACC3 inh	CAL PDZ FP-1	CAL PDZ FP-2
CN(C)C(=O)C[C@@H]1C=C[C@@H](NC(=O)NC2CCCC2)[C@H](CO)O1	5.9	/	/
CCc1cc2c(=O)[nH]c(N3CCCC3)nc2s1	-4.3	0.6	0.6
Cc1ccc(NC(=S)N(CCCN2CCCC2)Cc2cccn2Cc2ccc(Cl)cc2)cc1Cl	-3.6	-2.6	-7.3
C[C@H]1CN([C@@H](C)CO)C(=O)Cc2cc(N(C)C)ccc2O[C@@H]1CN(C)CC1CC1	-7.7	/	/
O=C(O)CC1S/C(=N/N=C/c2ccccn2)NC1=O (stereo not drawn)	71.0*	-1.7	/
COc1ccc(C(=O)O)cc1S(N)(=O)=O	-4.1	-2.0	32.4*
CCOC(=O)c1cnc2nc(SC)nn2c1N	-3.8	-0.9	-3.3
C[C@@H]1CCCCO[C@@H](CN(C)S(=O)(=O)c2ccc(Cl)cc2)[C@@H](C)CN([C@@H](C)CO)C(=O)c2cc(NS(=O)(=O)c3cn(C)cn3)ccc2O1	-1.3	/	/
CCC(=O)Oc1cccc(C(=O)Nc2cccc(NC(=O)c3ccco3)c2)c1	/	-2.9	44.4*
Cn1c(=O)[nH]c(=O)c2c1nc(SCCC(=O)O)n2Cc1cccc(Br)c1	-3.4	1.1	-3.8
CCCCNC(=O)Nc1ccccc1Br	-16.6	-0.7	1.3
c1cncc(-c2nnc(-c3cccnc3)nn2)c1	6.1	-1.0	-0.7
COC(=O)c1sc(N)c(C(=O)OC)c1COC(=O)c1c(C)noc1C	1.3	-1.3	/
O=C(O)CCN(Cc1ccccc1)S(=O)(=O)c1ccccc1Cl	-11.2	-1.7	52.3*
COc1cccc(S(=O)(=O)N[C@H]2CC[C@@H](CC(=O)NCc3ccc(Cl)cc3)O[C@H]2CO)c1	35.8*	/	/
COc1cc([N+](=O)[O-])cc(/C=N/NC(=O)c2cccnc2)c1O	72.9*	-0.8	1.6
CSCCC(NC(N)=O)C(=O)NCc1cccc(Cl)c1 (stereo not drawn)	-1.7	-2.1	5.9
CC(=O)N(c1ccc(C)cc1)S(=O)(=O)c1ccc(Cl)cc1	-2.6	-0.9	45.9*
C[C@@H]1CN([C@@H](C)CO)S(=O)(=O)c2ccc(-c3ccccc3F)cc2O[C@@H]1CN(C)CC1CC1	0.5	/	/
CNC[C@H]1Oc2ccc(NC(=O)Nc3cccc4ccccc34)cc2CC(=O)N([C@H](C)CO)C[C@@H]1C	-1.2	/	/
C[C@@H]1CN([C@@H](C)CO)C(=O)c2cc(NS(=O)(=O)c3ccccc3)ccc2O[C@@H](C)CCCCO[C@@H]1CN(C)Cc1ccccc1	3.9	/	/
COc1cccc(C(=O)N2C[C@@H]3[C@H](c4ccccc42)[C@H](CO)N3Cc2ccccc2Cl)c1	0.2	/	/
Cc1noc(C)c1S(=O)(=O)N(C)C[C@H]1Oc2c(NS(=O)(=O)c3ccccc3)cccc2C(=O)N([C@@H](C)CO)C[C@H]1C	-4.9	/	/
COc1ccccc1N(CC(=O)N1CCN(c2ccccc2)CC1)S(=O)(=O)c1ccc(C)cc1	-8.9	-0.6	65.5*
Cc1noc(C)c1NC(=O)N[C@@H]1C=C[C@H](CC(=O)Nc2ccccc2)O[C@H]1CO	7.6	/	/
O=C(NNS(=O)(=O)c1ccc(F)cc1)c1ccccc1	2.8	-0.4	2.0
CC(C)c1ccc(C2OCCCO2)cc1	/	0.0	/
